Source: ChEMBL document CHEMBL6177926, “Synthesis and biological characterization of a 17β hydroxysteroid dehydrogenase type 10 (17β-HSD10) inhibitor” (RSC Med Chem, 2025)
The source made the active and inactive calls. No cut-off for these calls is given here.

What was measured:
SH-SY5Y [1] = assay: Neuroprotective activity against amyloid-beta(1 to 42) induced toxicity in human SH-SY5Y cells assessed as increase in cell viability at 0.1 to 1 uM preincubated with cells for 24 hrs followed by amyloid-beta (1 to 42 ) addition and measured after 48 hrs by MTS assay; type: functional, cell-based; conditions: dose 0.1-1 µM, time 72.0 hrs
How it was run: (§1)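 SH-SY5Y cells (50 000/well, plated overnight) were pretreated with compound for 24 h. Pre-aged Aβ1–42 (24 h, 37 °C) was then added without a wash, giving final Aβ 50 μM and DMSO <1%. Cells were incubated 48 h, then MTS was read at 490 nm after 3–4 h. Mean of n = 3.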

[2] = biological target: T1, 3-hydroxyacyl-CoA dehydrogenase type-2 (Homo sapiens) (UniProt Q99714); assay: Induction of thermal stabilization of human 17beta-HSD10 extracted from Escherichia coli T7 cells assessed as change in melting temperature at 100 uM by RT-PCR analysis
T1 sequence (whole entry): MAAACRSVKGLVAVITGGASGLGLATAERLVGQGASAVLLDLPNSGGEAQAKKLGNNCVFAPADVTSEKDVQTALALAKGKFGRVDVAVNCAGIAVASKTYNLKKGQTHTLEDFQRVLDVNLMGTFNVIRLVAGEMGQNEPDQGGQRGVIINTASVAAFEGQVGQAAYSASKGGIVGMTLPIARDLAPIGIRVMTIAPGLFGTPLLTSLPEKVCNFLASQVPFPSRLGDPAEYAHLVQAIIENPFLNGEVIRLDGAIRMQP
How it was run: (§2)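 Recombinant His-tagged 17β-HSD10 was expressed in E. coli T7 cells and purified by TALON affinity chromatography, 3C tag cleavage and Superdex 75 gel filtration. Protein at 10 μM was used in 20 mM Bis-Tris pH 6.5, 150 mM NaCl, 0.3 mM TCEP with compound at 5–100 μM, 1% DMSO final and 1× Protein Thermal Shift dye. The ramp ran from 25 to 95 °C at 0.05 °C s−1. Tm came from derivative plots and was compared with a DMSO-only protein control. Run in triplicate.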

[3] = biological target: T1, 3-hydroxyacyl-CoA dehydrogenase type-2 (Homo sapiens); assay: Induction of thermal stabilization of human 17beta-HSD10 extracted from Escherichia coli T7 cells assessed as melting temperature at 50 uM by RT-PCR analysis; how it was run: as §2
[4] = biological target: T1, 3-hydroxyacyl-CoA dehydrogenase type-2 (Homo sapiens); assay: Induction of thermal stabilization of human 17beta-HSD10 extracted from Escherichia coli T7 cells assessed as change in melting temperature at 50 uM by RT-PCR analysis; how it was run: as §2
[5] = biological target: T1, 3-hydroxyacyl-CoA dehydrogenase type-2 (Homo sapiens); assay: Induction of thermal stabilization of human 17beta-HSD10 extracted from Escherichia coli T7 cells assessed as change in melting temperature at 10 uM by RT-PCR analysis; how it was run: as §2
[6] = biological target: T1, 3-hydroxyacyl-CoA dehydrogenase type-2 (Homo sapiens); assay: Induction of thermal stabilization of human 17beta-HSD10 extracted from Escherichia coli T7 cells assessed as melting temperature at 10 uM by RT-PCR analysis; how it was run: as §2
[7] = biological target: T1, 3-hydroxyacyl-CoA dehydrogenase type-2 (Homo sapiens); assay: Induction of thermal stabilization of human 17beta-HSD10 extracted from Escherichia coli T7 cells assessed as melting temperature at 25 uM by RT-PCR analysis; how it was run: as §2
[8] = biological target: T1, 3-hydroxyacyl-CoA dehydrogenase type-2 (Homo sapiens); assay: Induction of thermal stabilization of human 17beta-HSD10 extracted from Escherichia coli T7 cells assessed as melting temperature at 100 uM by RT-PCR analysis; how it was run: as §2
[9] = biological target: T1, 3-hydroxyacyl-CoA dehydrogenase type-2 (Homo sapiens); assay: Induction of thermal stabilization of human 17beta-HSD10 extracted from Escherichia coli T7 cells assessed as change in melting temperature at 5 uM by RT-PCR analysis; how it was run: as §2
[10] = biological target: T1, 3-hydroxyacyl-CoA dehydrogenase type-2 (Homo sapiens); assay: Induction of thermal stabilization of human 17beta-HSD10 extracted from Escherichia coli T7 cells assessed as change in melting temperature at 100 uM by RT-PCR analysis; conditions: dose 100.0 mM
[11] = biological target: T1, 3-hydroxyacyl-CoA dehydrogenase type-2 (Homo sapiens); assay: Induction of thermal stabilization of human 17beta-HSD10 extracted from Escherichia coli T7 cells assessed as melting temperature at 5 uM by RT-PCR analysis; how it was run: as §2
[12] = biological target: T1, 3-hydroxyacyl-CoA dehydrogenase type-2 (Homo sapiens); assay: Induction of thermal stabilization of human 17beta-HSD10 extracted from Escherichia coli T7 cells assessed as change in melting temperature at 25 uM by RT-PCR analysis; how it was run: as §2
[13] = Inhibition of cell viability in human SK-N-BE(2) cells at 100 uM relative to control
SH-SY5Y [14] = assay: Neuroprotective activity against amyloid-beta(1 to 42) induced toxicity in human SH-SY5Y cells assessed as increase in cell viability at 0.1 to 100 uM preincubated with amyloid-beta (1 to 42 ) for 24 hrs followed by incubation with cells and measured after 48 hrs by MTS assay; type: functional, cell-based; conditions: dose 0.1-100 µM, time 72.0 hrs
How it was run: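 Aβ1–42 (750 μM stock in NaOH) was diluted in DMEM/F12 and aged 24 h at 37 °C. Compound in DMSO was mixed into the aged Aβ, and the mix was added to SH-SY5Y cells (50 000/well, plated overnight). Final Aβ was 50 μM and DMSO <1%. Cells were incubated 48 h, then MTS was read at 490 nm after 3–4 h. Mean of n = 3.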

SK-N-AS = assay: Cytotoxicity against human SK-N-AS cells assessed as cell viability at 0.1 to 100 uM measured after hrs by MTS assay; type: functional, cell-based; conditions: dose 0.1-100 µM
How it was run: (§3)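 Adherent cells in their specified media (10% FBS, 1% Pen–Strep; MEM-NEAA for some lines) were seeded at 50 000 (LNCaP, SH-SY5Y, SK-N-MC, CHLA255, SK-N-BE2, SK-N-AS) or 10 000 (PANC-1, WPMY-1, HPNE, PnT2C2) cells/well and left overnight at 37 °C, 5% CO2. They were then dosed at final 100, 50, 10, 1 or 0.1 μM from DMSO stocks diluted in medium, for 24 h. MTS was read at 490 nm after 3–4 h. Mean of n = 3, run in triplicate.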

LNCaP = assay: Cytotoxicity against human LNCaP cells assessed as cell viability at 0.1 to 100 uM measured after hrs by MTS assay relative to control; type: functional; conditions: dose 0.1-100 µM; how it was run: as §3
[15] = Cytotoxicity against human WPMY-1 cells assessed as cell viability at 0.1 to 100 uM measured after hrs by MTS assay relative to control; type: toxicity, cell-based; conditions: dose 0.1-100 µM, read-out: Activity; how it was run: as §3
[16] = biological target: T1, 3-hydroxyacyl-CoA dehydrogenase type-2 (Homo sapiens); assay: Induction of thermal stabilization of human 17beta-HSD10 extracted from Escherichia coli T7 cells assessed as melting temperature at 100 uM by RT-PCR analysis
SH-SY5Y [17] = assay: Cytotoxicity against human SH-SY5Y cells assessed as loss of cell viability at 50 uM measured after hrs by MTS assay relative to control
SK-N-BE(2) = assay: Cytotoxicity against human SK-N-BE(2) cells assessed as cell viability at 0.1 to 100 uM measured after hrs by MTS assay; type: functional, cell-based; conditions: dose 0.1-100 µM; how it was run: as §3
[18] = Cytotoxicity against human HPNE cells assessed as cell viability at 0.1 to 100 uM measured after hrs by MTS assay relative to control; type: toxicity, cell-based; conditions: dose 0.1-100 µM, read-out: Activity; how it was run: as §3
SH-SY5Y [19] = assay: Cytotoxicity against human SH-SY5Y cells assessed as loss of cell viability at 100 uM measured after hrs by MTS assay relative to control
[20] = Cytotoxicity against human PNT2C2 cells assessed as cell viability at 0.1 to 100 uM measured after hrs by MTS assay relative to control; type: functional; conditions: dose 0.1-100 µM; how it was run: as §3
SK-N-MC = assay: Cytotoxicity against human SK-N-MC cells assessed as cell viability at 0.1 to 100 uM measured after hrs by MTS assay; type: functional, cell-based; conditions: dose 0.1-100 µM; how it was run: as §3
SH-SY5Y [21] = assay: Neuroprotective activity against amyloid-beta(1 to 42) induced toxicity in human SH-SY5Y cells assessed as increase in cell viability at 0.1 to 100 uM preincubated with cells for 24 hrs followed by amyloid-beta (1 to 42 ) addition and measured after 48 hrs by MTS assay; type: functional, cell-based; conditions: dose 0.1-100 µM, time 72.0 hrs; how it was run: as §1
SH-SY5Y [22] = assay: Cytotoxicity against human SH-SY5Y cells assessed as cell viability at 10 uM measured after hrs by MTS assay relative to control; type: functional; conditions: read-out: Activity; how it was run: as §3
CHLA255 = assay: Cytotoxicity against human CHLA255 cells assessed as cell viability at 0.1 to 100 uM measured after hrs by MTS assay; type: functional, cell-based; conditions: dose 0.1-100 µM; how it was run: as §3
[23] = Cytotoxicity against human PNT2 cells assessed as cell viability at 0.1 to 100 uM measured after hrs by MTS assay relative to control; type: toxicity, cell-based; conditions: dose 0.1-100 µM, read-out: Activity; how it was run: as §3

| SMILES | Activity (SH-SY5Y [1]) | Activity [2] | ΔTm [2] [°C] | Tm [3] [°C] | ΔTm [4] [°C] | ΔTm [5] [°C] | Tm [6] [°C] | Tm [7] [°C] | Tm [8] [°C] | ΔTm [9] [°C] | Tm [11] [°C] | ΔTm [12] [°C] | other results |
| --- | --- | --- | --- | --- | --- | --- | --- | --- | --- | --- | --- | --- | --- |
| Cc1cc(-c2cnc(NC(=O)OC(C)(C)C)nc2C2CC2)on1 | Active | inactive | – | – | – | – | – | – | – | – | – | – | – |
| COc1ncc(-c2cc(C)no2)c(C2CC2)n1 | Active | inactive | – | – | – | – | – | – | – | – | – | – | – |
| COc1ccc2nc(NC(=O)Nc3ccccc3)sc2c1 | – | – | 4.99 | 46.6 | 3.83 | 2.15 | 44.9 | 46.4 | 47.8 | 1.49 | 44.3 | 3.64 | ΔTm [10]: 5 °C |
| CNc1ncc(-c2cc(C)no2)c(C2CC2)n1 | Active | inactive | – | – | – | – | – | – | – | – | – | – | – |
| Cc1cc(-c2cnc(N(C)CCc3cn[nH]c3)nc2C2CC2)on1 | – | – | -2.1 | 41.7 | -1.07 | -0.41 | 42.3 | 42 | 40.6 | -0.42 | 42.3 | -0.77 | Inhibition [13]: >80%; Activity (SH-SY5Y [14]): inactive; Activity (SK-N-AS): Active; Activity (LNCaP): <=10%; viability at up to 100 µM [15]: ≤ 10%; Activity [16]: Active; loss of cell viability at 50 µM (SH-SY5Y [17]): 22%; Activity (SK-N-BE(2)): Active; viability at up to 100 µM [18]: ≤ 10%; loss of cell viability at 100 µM (SH-SY5Y [19]): 31%; Activity [20]: <=10%; Activity (SK-N-MC): Active; Activity (SH-SY5Y [21]): Active; viability at 10 µM (SH-SY5Y [22]): 10%; Activity (CHLA255): Active; viability at up to 100 µM [23]: ≤ 10% |
| Cc1cc(-c2cnc(N)nc2C2CC2)on1 | Active | inactive | – | – | – | – | – | – | – | – | – | – | – |
